Measured values reported in ChEMBL document CHEMBL2375282, “Spirohexenolide A targets human macrophage migration inhibitory factor (hMIF)” (J Nat Prod, 2013).
Calls of active or inactive are those of the source. The calls are words filed in the database; no cut-off is given here.

Tests used:
HCT-116 [1] = test: Cytotoxicity against human HCT116 cells by MTT assay; assay type: functional, cell-based
Method in brief: (§1)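 HCT-116 cells grown in McCoy's 5A with 10% heat-inactivated FCS and penicillin/streptomycin at 37 °C, 5% CO2. Conventional MTT assay, run in triplicate at 5 or 6 concentrations spanning 0 to 0.035 mg/mL. Repeated until deviation fell within 5%.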

[2] = target: T1, Macrophage migration inhibitory factor (Homo sapiens) (UniProt P14174); test: Inhibition of human MIF-mediated AKT phosphorylation expressed in mouse NIH/3T3 cells after 30 mins by Western blotting analysis; assay type: cell-based; details: NIH3T3
T1 sequence (whole entry): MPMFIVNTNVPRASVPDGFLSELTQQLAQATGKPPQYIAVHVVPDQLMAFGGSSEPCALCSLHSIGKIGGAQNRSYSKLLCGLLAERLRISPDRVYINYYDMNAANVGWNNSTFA
Method in brief: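 NIH/3T3 cells grown 24 h in DMEM with 10% FCS in 12-well plates, then serum-starved 24 h. Treated 30 min with hMIF (1 μg) plus DMSO or plus compound (0.1 μg) in 100 μL medium. Lysates blotted for p-Akt Ser473, total Akt and GAPDH. p-Akt/Akt ratio normalized to GAPDH, with untreated cells set to 1. Three independent experiments.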

[3] = target: T2, Macrophage migration inhibitory factor (Homo sapiens, UniProt P14174); test: Binding affinity to human recombinant MIF expressed in Escherichia coli BL21(DE3) by isothermal titration calorimetric assay
T2 sequence (P14174 whole entry): T1 sequence (whole entry)
Method in brief: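 Recombinant hMIF from E. coli BL-21(DE3) (pET-11b), purified by SP/Q flow-through, dialyzed in 50 mM potassium phosphate pH 7.4. ITC at 30 °C: 1.25 mM hMIF titrated from syringe into 1.5 mL of 0.5 mM ligand in the same buffer with 2% DMSO. Buffer-only titration used as control. Kd fitted with a sigmoid function over multiple analyses.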

[4] = Cytotoxicity against human NCI60 cells by MTT assay; assay type: functional
[5] = target: T1, Macrophage migration inhibitory factor (Homo sapiens); test: Inhibition of human recombinant Alexa 488-labeled MIF expressed in Escherichia coli BL21(DE3) assessed as inhibition of uptake into human HCT116 cells at 30 uM after 2 hrs by inverted confocal microscopic analysis; details: HCT-116
Method in brief: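 Recombinant hMIF labeled with Alexa Fluor 488 (~0.3 dye per protein) in NaHCO3 pH 8.3. HCT-116 cells given 1.5 μM Alexa-hMIF premixed with 30 μM compound for 2 h at 37 °C, then washed and fixed with formaldehyde/glutaraldehyde. Two-color confocal imaging: 375 nm excitation with 448 nm emission, and 488 nm excitation with 524 nm emission.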

HCT-116 [6] = test: Growth inhibition of human HCT116 cells; assay type: functional; method in brief: as §1
[7] = target: T1, Macrophage migration inhibitory factor (Homo sapiens); test: Inhibition of human recombinant MIF tautomerase activity expressed in Escherichia coli BL21(DE3) at 100 uM in presence of dopachrome
Method in brief: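 Dopachrome made from 0.24 mM DOPA plus 0.48 mM NaIO4 in 25 mM potassium phosphate pH 7.2, 5 min at rt. Added 1:1 to wells holding 10 μM purified recombinant hMIF premixed with 100 μM compound. Kinetics followed immediately at 485 nm. Controls: buffer, compound alone, hMIF alone.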

[8] = Cellular uptake in human HCT116 cells assessed as lysosomal localization at 10 uM after 6 to 12 hrs by inverted confocal microscopic analysis; assay type: ADME, cell-based, Lysosome; details: hct-116, 10 µM
Method in brief: (§2)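 Live HCT116 cells in McCoy's 5A with 10% FCS, 37 °C, 5% CO2. Compound added as 10× stock in media, final DMSO under 0.5%. Time-lapse imaging over 24 h at 10–15 min intervals, then spinning-disk confocal at selected times (1, 6, 24 h) with IAF tag excitation 360 nm and emission 470 nm. Lysosomes counterstained with LysoTracker Red after fixation in formaldehyde/glutaraldehyde.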

HCT-116 [9] = test: Cytotoxicity against human HCT116 cells assessed as compaction of chromatin at 10 uM after 24 hrs by inverted confocal microscopic analysis; assay type: cell-based; details: hct-116, 24 h; method in brief: as §2
[10] = target: T1, Macrophage migration inhibitory factor (Homo sapiens); test: Binding affinity to MIF in human HCT116 whole cell lysates by Western blotting analysis; details: HCT-116
Method in brief: (§3)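 Affinity capture with immunoaffinity-fluorescent (IAF)-tagged probe. Live-cell route: HCT116 cells incubated 4 h at 37 °C with 15 μg probe in 15 mL media, then lysed (D-PBS, 5 mM EDTA, 1% NP-40, protease inhibitors). Whole-lysate route: probe added after lysis. Lysate immunoprecipitated on anti-IAF mAb resin 4 h at 4 °C. Elution with 0.1 M glycine-HCl pH 2.5, then NuPAGE and blotting with anti-hMIF mAb.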

[11] = target: T1, Macrophage migration inhibitory factor (Homo sapiens); test: Binding affinity to MIF in human HCT116 live cell lysates by Western blotting analysis; details: HCT-116; method in brief: as §3
[12] = Drug uptake in human HCT116 cell cytoplasm at 10 uM after 1 hr by inverted confocal microscopic analysis; assay type: ADME, cell-based; details: hct-116, 1 h; method in brief: as §2
HCT-116 [13] = test: Cytotoxicity against human HCT116 cells assessed as membrane blebbing at 10 uM after 24 hrs by inverted confocal microscopic analysis; assay type: cell-based; details: hct-116, 24 h; method in brief: as §2
[14] = Drug uptake in human HCT116 cell membrane at 10 uM after 1 hr by inverted confocal microscopic analysis; assay type: ADME, cell-based; details: hct-116, 1 h; method in brief: as §2
HCT-116 [15] = test: Cellular uptake in human HCT116 cells assessed as increase in blue fluorescence at 10 uM after 1 hr by inverted confocal microscopic analysis; assay type: ADME, cell-based; details: hct-116, 1 h; method in brief: as §2
[16] = target: T1, Macrophage migration inhibitory factor (Homo sapiens); test: Binding affinity to human recombinant MIF expressed in Escherichia coli BL21(DE3) lysates by Western blotting analysis
Method in brief: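 E. coli BL21(DE3) lysate expressing recombinant hMIF (pET-11b, 0.4 mM IPTG, 4 h), 1–2 mg net protein. Immunoprecipitated with 1 μg IAF-tagged probe on anti-IAF mAb resin, 4 h at 4 °C. Glycine-HCl pH 2.5 elution. Blot probed with mouse anti-hMIF monoclonal and AP-conjugated secondary, BCIP/NBT development.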

[17] = read-out: LC50 (the source's name)

SMILES | IC50 (HCT-116 [1]) | inhibition [2] | Kd [3] | GI50 [4] | TGI [4] | CC50 [4, 17] | inhibition [5] | GI50 (HCT-116 [6]) | TGI (HCT-116 [6]) | CC50 (HCT-116 [6]; [17]) | inhibition [7] | Drug uptake [8] | Activity (HCT-116 [9]) | Activity [10] | Activity [11] | Drug uptake [12] | Activity (HCT-116 [13]) | Drug uptake [14] | Drug uptake (HCT-116 [15]) | Activity [16]
CC1=C[C@]2(C)/C=C(C)/C=C/C[C@@H](OC(=O)CCn3cc(CNC(=O)Cc4cc(=O)oc5cc(N(C)C)ccc45)nn3)/C=C3C=C/C(=C4\C(=O)O[C@]2(C[C@@H]1C)C4=O)OC/3 | 21.2 µM | – | – | – | – | – | – | – | – | – | – | – | – | – | – | – | – | – | – | –
CC1=C[C@]2(C)/C=C(C)/C=C/C[C@@H](O)/C=C3C=C/C(=C4\C(=O)O[C@]2(C[C@@H]1C)C4=O)OC/3 | 36 µM | Active | 35.9 µM | 2.16 µM | 8.81 µM | 33.2 µM | Active | 0.79 µM | 5.01 µM | 100 µM | inactive | – | – | – | – | – | – | – | – | –
CC1=C[C@]2(C)/C=C(C)/C=C/C[C@@H](OC(=O)CCC(=O)NCCCCCCNC(=O)Cc3cc(=O)oc4cc(N(C)C)ccc34)/C=C3C=C/C(=C4\C(=O)O[C@]2(C[C@@H]1C)C4=O)OC/3 | 6 µM | – | – | – | – | – | – | – | – | – | inactive | Active | Toxic | Active | Active | Active | Toxic | Active | Active | Active
